pIC50: −log10 of the molar value. Values belong to the compound of their own block, whether it stands above or below them.
Key:
[1] = molecular target: T1, Tyrosyl-DNA phosphodiesterase 1 (Homo sapiens, UniProt Q9NUW8); test: Inhibition of recombinant Tdp1 (unknown origin) using 5'-(5,6 FAM-aac gtc agg gtc ttc c-BHQ1)-3' as substrate measured every 55 secs for 8 mins by fluorimetric assay
[2] = Cytotoxicity against HEK293 cells after 72 hrs by MTT assay; assay type: cell-based; settings: human
Procedure, shortened: (§1)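 Cells seeded at ~2000 per well and grown 24 h at 37 °C, 5% CO2 in IMDM with 10% FBS plus penicillin/streptomycin. Then exposed to the compound (1 to 100 µM) for 72 h. Viability read by MTT as A570 versus DMSO control. CC50 interpolated from the dose-response curve. Mean ± SD of triplicates.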

A549 [3] = test: Potentiation of topotecan-induced cytotoxicity against human A549 cells assessed as topotecan CC50 at 1 uM after 72 hrs by MTT assay (reference value: 111 +/- 27 nM); assay type: functional; settings: A549, 72 h
A549 [4] = test: Potentiation of topotecan-induced cytotoxicity against human A549 cells assessed as fold reduction in topotecan CC50 at 1 uM after 72 hrs by MTT assay relative to topotecan alone; assay type: functional
Procedure, shortened: (§2)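 A-549 or HEK-293 cells (~2000/well) preincubated 24 h at 37 °C in IMDM with 10% FBS, penicillin/streptomycin, 5% CO2. Then treated with varied topotecan concentrations with or without inhibitor at 1 µM for 72 h. Viability read by MTT (A570) against DMSO control. Topotecan CC50 interpolated from dose-response curves, mean ± SD of triplicates.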

[5] = Cytotoxicity against human A549 cells after 72 hrs by MTT assay; assay type: cell-based; procedure, shortened: as §1
Tdp1 [6] = test: Selectivity index, ratio of CC50 for human A549 cells to IC50 for recombinant Tdp1 (unknown origin) using 5'-(5,6 FAM-aac gtc agg gtc ttc c-BHQ1)-3' as substrate; assay type: toxicity; settings: A549 cells (CC50) and recombinant Tdp1 (IC50), probe 5'-(5,6 FAM-aac gtc agg gtc ttc c-BHQ1)-3'
Tdp1 [7] = test: Selectivity index, ratio of CC50 for HEK293 cells to IC50 for recombinant Tdp1 (unknown origin) using 5'-(5,6 FAM-aac gtc agg gtc ttc c-BHQ1)-3' as substrate; assay type: toxicity; settings: human, HEK293 cells (CC50) and recombinant Tdp1 (IC50), probe 5'-(5,6 FAM-aac gtc agg gtc ttc c-BHQ1)-3'
[8] = molecular target: T1, Tyrosyl-DNA phosphodiesterase 1; test: Inhibition of recombinant Tdp1 (unknown origin) using 5'-([32P]-aac gtc agg gtc ttc c-tyrosine)-3' as substrate measured after 5 mins by electrophoresis method
[9] = molecular target: T1, Tyrosyl-DNA phosphodiesterase 1; test: Inhibition of recombinant Tdp1 (unknown origin) using 5'-([32P]-aac gtc agg gtc ttc c-BHQ1)-3' as substrate measured after 20 mins by electrophoresis method
HEK293 = test: Potentiation of topotecan-induced cytotoxicity against HEK293 cells assessed as fold reduction in topotecan CC50 at 1 uM after 72 hrs by MTT assay relative to topotecan alone; assay type: cell-based; settings: human, hek293, 72 h; procedure, shortened: as §2

T1 sequence (Q9NUW8 whole entry): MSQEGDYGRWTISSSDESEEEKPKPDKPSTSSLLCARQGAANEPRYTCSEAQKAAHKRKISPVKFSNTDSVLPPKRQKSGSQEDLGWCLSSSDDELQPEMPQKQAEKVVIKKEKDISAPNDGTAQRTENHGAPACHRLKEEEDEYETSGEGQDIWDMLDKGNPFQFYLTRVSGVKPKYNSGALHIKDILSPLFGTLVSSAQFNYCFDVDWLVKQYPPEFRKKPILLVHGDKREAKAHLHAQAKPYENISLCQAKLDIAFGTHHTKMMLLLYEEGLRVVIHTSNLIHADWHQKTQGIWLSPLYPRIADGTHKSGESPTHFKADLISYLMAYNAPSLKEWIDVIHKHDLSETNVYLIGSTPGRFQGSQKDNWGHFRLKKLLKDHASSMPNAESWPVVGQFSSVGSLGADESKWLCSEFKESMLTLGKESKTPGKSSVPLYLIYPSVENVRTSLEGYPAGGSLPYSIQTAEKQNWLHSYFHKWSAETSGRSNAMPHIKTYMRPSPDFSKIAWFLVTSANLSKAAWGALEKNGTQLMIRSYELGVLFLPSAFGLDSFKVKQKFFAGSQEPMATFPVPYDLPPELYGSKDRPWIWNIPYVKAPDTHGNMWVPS

SMILES: CC(=O)C1=C(O)C=C2Oc3c4c(c(C)c(O)c3[C@@]2(C)C1=O)O/C(=C\c1ccco1)C4=O
- pIC50 [1]: 5.26

SMILES: CC(=O)C1=C(O)C=C2Oc3c4c(c(C)c(O)c3[C@@]2(C)C1=O)O/C(=C\c1ccc(F)cc1)C4=O
- pIC50 [1]: 6.01

SMILES: CC(=O)C1=C(O)C=C2Oc3c4c(c(C)c(O)c3[C@@]2(C)C1=O)O/C(=C\c1ccc(Cl)cc1)C4=O
- pIC50 [1]: 5.91

SMILES: CC(=O)C1=C(O)C=C2Oc3c4c(c(C)c(O)c3[C@@]2(C)C1=O)O/C(=C\c1cccs1)C4=O
- pIC50 [1]: 6.05

SMILES: CC(=O)C1=C(O)C=C2Oc3c4c(c(C)c(O)c3[C@@]2(C)C1=O)O/C(=C\c1ccsc1)C4=O
- pIC50 [1]: 5.48

SMILES: CC(=O)C1=C(O)C=C2Oc3c4c(c(C)c(O)c3[C@@]2(C)C1=O)O/C(=C\c1ccoc1)C4=O
- pIC50 [1]: 5.17

SMILES: CC(=O)C1=C(O)C=C2Oc3c4c(c(C)c(O)c3[C@@]2(C)C1=O)O/C(=C\c1ccc(Br)cc1)C4=O
- CC50 at 72 h [2]: 14600 nM
- CC50 (A549 [3]): 162 nM
- CC50 at 72 h [5]: 10000 nM
- selectivity ratio (Tdp1 [6]): 66.7
- selectivity ratio (Tdp1 [7]): 97.3

SMILES: CC(=O)C1=C(O)C=C2Oc3c4c(c(C)c(O)c3[C@@]2(C)C1=O)O/C(=C\c1ccccc1)C4=O
- pIC50 [1]: 6.14

SMILES: CC(=O)C1=C(O)C=C2Oc3c4c(c(C)c(O)c3[C@@]2(C)C1=O)O/C(=C\c1ccc(O)cc1)C4=O
- pIC50 [1]: 5.80

SMILES: CC(=O)C1=C(O)C=C2Oc3c4c(c(C)c(O)c3[C@@]2(C)C1=O)O/C(=C\c1ccccn1)C4=O
- pIC50 [1]: 6.07

SMILES: COc1ccc(/C=C2\Oc3c(C)c(O)c4c(c3C2=O)OC2=CC(O)=C(C(C)=O)C(=O)[C@@]24C)cc1OC
- pIC50 [1]: 5.99

SMILES: CC(=O)C1=C(O)C=C2Oc3c4c(c(C)c(O)c3[C@@]2(C)C1=O)O/C(=C\c1ccc[nH]1)C4=O
- pIC50 [1]: 5.44

SMILES: CC(=O)C1=C(O)C=C2Oc3c4c(c(C)c(O)c3[C@@]2(C)C1=O)O/C(=C\C1CCCCC1)C4=O
- pIC50 [1]: < 4.82

SMILES: CC(=O)C1=C(O)C=C2Oc3c4c(c(C)c(O)c3[C@@]2(C)C1=O)O/C(=C\c1ccncc1)C4=O
- pIC50 [1]: 6.09

SMILES: CC(=O)C1=C(O)C=C2Oc3c4c(c(C)c(O)c3[C@@]2(C)C1=O)O/C(=C\c1ccc(C)s1)C4=O
- pIC50 [1]: 6.08

The next lines start with results.

- pIC50 [1]: 7.19
SMILES: CC(=O)C1=C(O)C=C2Oc3c4c(c(C)c(O)c3[C@]2(C)C1=O)O/C(=C\c1cc(C(C)(C)C)cc(C(C)(C)C)c1O)C4=O

- pIC50 [1]: 6.41
SMILES: COc1ccccc1/C=C1\Oc2c(C)c(O)c3c(c2C1=O)OC1=CC(O)=C(C(C)=O)C(=O)[C@@]13C

- pIC50 [1]: 7.09
SMILES: CC(=O)C1=C(O)C=C2Oc3c4c(c(C)c(O)c3[C@]2(C)C1=O)O/C(=C\c1ccc(Br)s1)C4=O

- pIC50 [1]: 6.47
SMILES: COc1ccc(/C=C2\Oc3c(C)c(O)c4c(c3C2=O)OC2=CC(O)=C(C(C)=O)C(=O)[C@@]24C)c(OC)c1OC
- CC50 at 72 h [2]: 20000 nM
- CC50 (A549 [3]): 48 nM
- fold change (FC) (A549 [4]): 2
- CC50 at 72 h [5]: 4600 nM
- selectivity ratio (Tdp1 [6]): 13.5
- selectivity ratio (Tdp1 [7]): 58.8

- pIC50 [1]: 6.64
SMILES: CC(=O)C1=C(O)C=C2Oc3c4c(c(C)c(O)c3[C@@]2(C)C1=O)O/C(=C\c1ccccc1Br)C4=O
- CC50 at 72 h [2]: 15900 nM
- CC50 (A549 [3]): 48 nM
- fold change (FC) (A549 [4]): 2
- CC50 at 72 h [5]: 4560 nM
- selectivity ratio (Tdp1 [6]): 19.8
- selectivity ratio (Tdp1 [7]): 69.1

- pIC50 [1]: 6.20
SMILES: CC(=O)C1=C(O)C=C2Oc3c4c(c(C)c(O)c3[C@@]2(C)C1=O)O/C(=C\c1sccc1C)C4=O

- pIC50 [1]: 6.80
SMILES: CC(=O)C1=C(O)C=C2Oc3c4c(c(C)c(O)c3[C@@]2(C)C1=O)O/C(=C\c1ccc(C)o1)C4=O
- CC50 at 72 h [2]: > 50000 nM
- CC50 (A549 [3]): 40 nM
- fold change (FC) (A549 [4]): 2
- CC50 at 72 h [5]: > 50000 nM
- selectivity ratio (Tdp1 [6]): > 300
- selectivity ratio (Tdp1 [7]): > 300

- pIC50 [8]: 5.40
- pIC50 [9]: 6.19
- pIC50 [1]: 6.28
SMILES: CC(=O)C1=C(O)C=C2Oc3c4c(c(C)c(O)c3[C@@]2(C)C1=O)O/C(=C\c1cc(Br)cc(Br)c1)C4=O

- pIC50 [1]: 6.35
SMILES: CC(=O)C1=C(O)C=C2Oc3c4c(c(C)c(O)c3[C@@]2(C)C1=O)O/C(=C\c1cccnc1)C4=O

- pIC50 [1]: 7.60
SMILES: CC(=O)C1=C(O)C=C2Oc3c4c(c(C)c(O)c3[C@@]2(C)C1=O)O/C(=C\c1cc(C(C)(C)C)cc(C(C)(C)C)c1O)C4=O
- CC50 at 72 h [2]: 14500 nM
- CC50 (A549 [3]): 558 nM
- CC50 at 72 h [5]: 6800 nM
- selectivity ratio (Tdp1 [6]): 272

- pIC50 [1]: 6.22
SMILES: CC(=O)C1=C(O)C=C2Oc3c4c(c(C)c(O)c3[C@@]2(C)C1=O)O/C(=C\c1cc(Br)cs1)C4=O

- pIC50 [1]: 7.20
SMILES: CC(=O)C1=C(O)C=C2Oc3c4c(c(C)c(O)c3[C@@]2(C)C1=O)O/C(=C\c1ccc(Br)s1)C4=O
- CC50 at 72 h [2]: 15700 nM
- fold change (FC) (HEK293): 2 to 4
- CC50 (A549 [3]): 47 nM
- fold change (FC) (A549 [4]): 2
- CC50 at 72 h [5]: 8700 nM
- selectivity ratio (Tdp1 [6]): 138
- selectivity ratio (Tdp1 [7]): 249

- pIC50 [1]: 6.47
SMILES: COc1ccc(/C=C2\Oc3c(C)c(O)c4c(c3C2=O)OC2=CC(O)=C(C(C)=O)C(=O)[C@@]24C)cc1
- CC50 at 72 h [2]: 15800 nM
- CC50 (A549 [3]): 90 nM
- CC50 at 72 h [5]: 8300 nM
- selectivity ratio (Tdp1 [6]): 24.4
- selectivity ratio (Tdp1 [7]): 46.5

- pIC50 [1]: 6.63
SMILES: CC(=O)C1=C(O)C=C2Oc3c4c(c(C)c(O)c3[C@@]2(C)C1=O)O/C(=C\c1cccc(Br)c1)C4=O
- CC50 at 72 h [2]: 14500 nM
- CC50 (A549 [3]): 132 nM
- CC50 at 72 h [5]: 11400 nM
- selectivity ratio (Tdp1 [6]): 49.1
- selectivity ratio (Tdp1 [7]): 62.5

From ChEMBL document CHEMBL4229495 (Bioorg Med Chem, 2018)
